Results on seven compounds are retold here after PubChem BioAssay.

Active and inactive are the calls of the source.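 How the source made its calls, unless noted: active means a full or partial loss of lipid-probe fluorescence in the fish gall bladder, intestine or both, judged by eye; inactive means no fluorescence loss, or compound toxic to the fish.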

A short description of experiment [1]: inhibitors of TNFa-induced NFkB p65 translocation, primary screen, imaging, HUVEC, MLSMR starter and 10KST1 sets (AID 438;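 active means inhibition above 20% together with a positive visual image hit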;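 further: compound added about 3h40 before a 20 min TNFalpha stimulation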;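 on inhibition: signal is the nuclear over cytoplasmic p65 intensity ratio per well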). The note with it: HUVEC TNFa-induced p65 nuclear translocation; cell count: measured here: nuclei count (cytotoxicity indicator), at 2.08 µM; inhibition: at 2 µM, stronger effect = higher value, 0% TNFa-plus-vehicle, 100% no-TNFa wells.
Experiment [2] in a line: endothelial E-selectin expression blockers – imaging, HUVEC, immunofluorescence, MLSMR starter and 10KST1 sets, primary screen (AID 487;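 active means visually confirmed hit in the image check and inhibition above 20%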;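 on inhibition: signal is fraction of cell area covered by stained E-selectin grains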;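 on nuclei count: 100% = median nuclei count of all wells on the same plate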). The note with it: HUVEC TNFalpha-induced E-selectin immunofluorescence imaging, at 2 µM; inhibition: stronger effect = higher value; nuclei count: measured here: cell number, toxicity.
Experiment [3] can be described thus: Primary imaging screen for DUSP6 inhibitors that restore phospho-Erk in transfected HeLa cells, chemical complementation (AID 609;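 active means compounds giving at least 50% inhibition in the cell-based MKP-3 phosphatase rescue imaging test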;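 on inhibition: phospho-Erk level distribution per well compared with pooled transfected vehicle control wells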). The note with it: HeLa MKP-3 transfected, phospho-Erk imaging KS statistic, at 10 µM, cells stimulated with TPA for 15 min.
The target in experiment [4] is Dual specificity protein phosphatase 6 (Homo sapiens) (UniProt Q16828). The description is as above. The note with it: HeLa MKP-3 transfected, phospho-Erk imaging KS statistic; at 10 µM; stronger effect = higher value; cells stimulated with TPA for 15 min.
Chain of Dual specificity protein phosphatase 6 (Homo sapiens) (Q16828 whole entry, looked up): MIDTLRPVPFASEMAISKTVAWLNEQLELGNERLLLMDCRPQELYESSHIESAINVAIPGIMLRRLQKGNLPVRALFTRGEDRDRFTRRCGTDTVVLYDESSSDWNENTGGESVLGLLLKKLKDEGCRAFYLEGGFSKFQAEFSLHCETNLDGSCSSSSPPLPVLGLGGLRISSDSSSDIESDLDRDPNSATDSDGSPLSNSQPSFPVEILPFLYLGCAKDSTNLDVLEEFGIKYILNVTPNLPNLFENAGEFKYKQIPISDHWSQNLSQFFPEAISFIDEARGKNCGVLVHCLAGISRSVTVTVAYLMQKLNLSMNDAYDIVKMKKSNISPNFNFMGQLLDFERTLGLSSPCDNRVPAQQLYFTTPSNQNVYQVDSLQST
The target in experiment [5] is Voltage-gated potassium channel subunit beta-2 (Rattus norvegicus) (UniProt P62483). Nature of the experiment: inhibitors of rat Kvbeta2 reductase activity – biochemical, NADPH fluorescence, primary screen (AID 622;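 active means fluorescence slope higher than the sample average by over 3 SD, cut at about -0.22 in these data, passing the limit was not always enough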;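 further: slope of raw intensity against log time taken from 70 to 1610 s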). The note with it: recombinant KvBeta, 4-cyanobenzaldehyde reduction, at 10 µM, stronger effect = higher value.
Chain of Voltage-gated potassium channel subunit beta-2 (Rattus norvegicus) (P62483 whole entry, looked up): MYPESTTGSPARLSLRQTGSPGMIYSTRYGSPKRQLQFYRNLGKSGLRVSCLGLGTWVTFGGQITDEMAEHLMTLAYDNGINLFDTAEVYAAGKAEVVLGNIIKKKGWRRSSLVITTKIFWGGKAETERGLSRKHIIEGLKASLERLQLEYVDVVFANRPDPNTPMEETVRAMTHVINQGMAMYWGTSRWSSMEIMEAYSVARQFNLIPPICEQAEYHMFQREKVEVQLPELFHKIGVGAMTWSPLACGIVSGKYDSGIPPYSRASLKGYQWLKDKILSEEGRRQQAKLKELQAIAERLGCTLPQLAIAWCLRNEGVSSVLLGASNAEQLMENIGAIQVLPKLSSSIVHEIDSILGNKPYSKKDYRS
Experiment [6] has the same target. Nature of the experiment: enhancers of rat Kvbeta2 NADPH turnover – biochemical, NADPH fluorescence, primary screen (AID 623;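 active means NADPH fluorescence slope more negative than the mean of all samples by about 3 SD, 99.7% confidence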;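 further: fluorescence intensity change per second fitted from 20 to 320 s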). The note with it: Recombinant KvBeta, NADPH fluorescence decrease slope, 10 min; at 10 µM; stronger effect = lower value.
Experiment [7] deals with Alpha-2C adrenergic receptor (Homo sapiens) (UniProt P18825). Nature of the experiment: compounds altering alpha2C-coupled GIRK flux – cell-based, HEK293 alpha2C/GIRK1/2, thallium flux, primary screen (AID 624;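 active means fluorescence slope after compound addition differing from the mean of all screened samples at 99.7% confidence, in either direction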;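 further: slope of fluorescence ratio to pre-addition baseline per second over 15 to 24 s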). The note with it: thallium flux BTC fluorescence, at 10 µM, actives lie on both sides.
Chain of Alpha-2C adrenergic receptor (Homo sapiens) (P18825 whole entry, looked up): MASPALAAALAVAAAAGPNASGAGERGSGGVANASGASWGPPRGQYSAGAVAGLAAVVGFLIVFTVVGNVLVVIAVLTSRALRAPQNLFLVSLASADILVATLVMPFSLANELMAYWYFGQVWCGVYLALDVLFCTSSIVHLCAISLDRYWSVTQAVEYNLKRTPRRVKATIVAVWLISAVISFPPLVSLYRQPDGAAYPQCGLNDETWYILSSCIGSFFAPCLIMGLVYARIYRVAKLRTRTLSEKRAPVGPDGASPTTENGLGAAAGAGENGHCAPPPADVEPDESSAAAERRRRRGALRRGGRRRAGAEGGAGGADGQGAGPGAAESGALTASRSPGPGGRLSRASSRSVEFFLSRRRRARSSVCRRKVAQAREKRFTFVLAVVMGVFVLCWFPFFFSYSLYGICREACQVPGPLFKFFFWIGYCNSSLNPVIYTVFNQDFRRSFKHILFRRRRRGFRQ
A short description of experiment [8]: inhibitors of larval lipid processing in zebrafish, primary screen, whole organism, PED6 fluorescence, gall bladder and intestine (AID 686).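 Further: larvae 5 to 7 days old with five fish per well; signal comes from phospholipase A2 cleavage of quenched PED6 carried via bile; overnight exposure to compound and PED6 before scoring.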 The note with it: Zebrafish larvae PED6 lipid processing, fluorescence scoring; screened at 20 µM (by protocol). The gist of the method: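 System: live zebrafish larvae aged 5-7 days, whole organism; measure: graded gall bladder and intestinal fluorescence inhibition per well; incubation: overnight exposure; reagent: ingested quenched lipid PED6 at 100 nM; signal: By-eye fluorescence microscopy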

The nature of experiment [9]: loss of swimming-algae plug formation – whole organism, Chlamydomonas reinhardtii, WT vs cilia-less mutant, absorbance, 96-well, primary screen (AID 463189;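 active means inhibition at or above 50% relative to wild type and mutant plate controls; inactive means inhibition below 50%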;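 further: 0% = wild type cc124 cells in DMSO and 100% = ciliumless bld1 mutant cells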). The note with it: Chlamydomonas reinhardtii gravitaxis, OD600 absorbance, 2 days; at 10 µM; stronger effect = higher value.
Where [10] appears, read: measured here: cell density z-score.
Where [11] appears, read: measured here: nuclear c-Myc green intensity z-score.
[12] abbreviates: measured here: nuclear pErk red intensity z-score, stronger effect = higher value.

Consider `N#CC(C(=O)NC1CC1)c1nc2ccccc2nc1N1CCN(C/C=C/c2ccccc2)CC1` (stereo unspecified), for which the cell count in experiment [1] is 507. Besides, the inhibition (as a rule, the change of the read-out against control, counted positive when it falls) in experiment [1] is -4.6% (inactive); in experiment [2], -99.8% (inactive); in experiment [4], 2.46% (inactive); in experiment [9], 26.9% (inactive). Besides, the nuclei count in experiment [2] was 164%. The z-score in [3] (setting [10]) was -0.376; in experiment [3] (setting [11]), 0.378; in experiment [3] (setting [12]), 1.69. Also, the fluorescence slope in [5] was -0.304 (inactive). For the same compound, the NADPH fluorescence slope in [6] was -1.2e-05 (inactive). In experiment [7], the slope was -0.000245 (inactive). For the same compound, the compound was called inactive in experiment [8].

In the case of `C=C(C)CSC1=C(C#N)C(c2ccsc2)CC(=O)N1` (stereo unspecified), the cell count in [1] came to 486. In addition, the inhibition in experiment [1] is -5% (inactive); in experiment [2], 8.3% (inactive); in experiment [4] it was -5.89% (inactive); in experiment [9], 13% (inactive). The compound further came in with a nuclei count in experiment [2] of 121%. Further, the z-score was -1 in experiment [3] (setting [10]), -0.892 in [3] (setting [11]) and 0.991 in [3] (setting [12]). Further, the fluorescence slope in experiment [5] is -0.512 (inactive). In addition, the NADPH fluorescence slope in [6] was -6.2e-05 (inactive). In experiment [7], the slope is 0.00453 (inactive). In addition, the call in [8] was inactive.

On to `Cc1c(/C(O)=C2\C(=O)C(=O)N(CCN(C)C)C2c2cccnc2)cnn1-c1ccccc1` (stereo unspecified), for which the cell count in [1] stood at 512. The inhibition was -1.7% (inactive) in experiment [1], -140% (inactive) in experiment [2], -8.76% (inactive) in experiment [4] and -1.73% (inactive) in experiment [9]. The nuclei count in experiment [2] stood at 139%. In addition, the figures for the z-score in [3] (setting [10]), in experiment [3] (setting [11]) and in experiment [3] (setting [12]) were 1.11, -1.54 and 0.165, respectively. Also, the fluorescence slope in experiment [5] was -0.564 (inactive). In experiment [6], the NADPH fluorescence slope is -7.1e-05 (inactive). Besides, the slope in [7] was 0.00465 (inactive). Also, in [8], the compound was classed as inactive.

For `COC(=O)C1=C(C)N=C2SC(C)C(=O)N2C1c1cccc(F)c1` (stereo unspecified), in experiment [1], the cell count was determined as 346. In addition, the inhibition in [1] is -0.4% (inactive); in experiment [2] it was -96.3% (inactive); in experiment [4], 12.3% (inactive); in experiment [9], -8.16% (inactive). Besides, the nuclei count in experiment [2] is 129%. Besides, the values for the z-score in experiment [3] (setting [10]), in [3] (setting [11]) and in [3] (setting [12]) were 0.762, -0.181 and -0.313, respectively. For the same compound, the fluorescence slope in experiment [5] is -0.485 (inactive). The NADPH fluorescence slope in experiment [6] is -4.6e-05 (inactive). In addition, in experiment [7], the slope was 0.00444 (inactive). In experiment [8], the result was inactive.

On to `COc1ccc(OC)c(NC(=O)CSC2=C(C#N)C(c3ccco3)C3=C(CCCC3=O)N2)c1` (stereo unspecified), for which the cell count in [1] was 356. Further, the inhibition in experiment [1] was -6.8% (inactive); in [2], -37.1% (inactive); in experiment [4] it was -6.59% (inactive); in experiment [9], 20.2% (inactive). The nuclei count in [2] was 141%. Further, the figures for the z-score in experiment [3] (setting [10]), in [3] (setting [11]) and in [3] (setting [12]) were -0.66, -0.0626 and 0.62, respectively. The fluorescence slope in experiment [5] is -0.404 (inactive). Besides, the NADPH fluorescence slope in [6] was -0.000112 (inactive). Further, the slope in experiment [7] was 0.00599 (inactive). For the same compound, in experiment [8], the outcome was inactive.

`C=CCNC(=O)C(C#N)c1nc2ccccc2nc1N1CCCCCC1` (stereo unspecified): the cell count in experiment [1] stood at 537. Also, the inhibition in experiment [1] is -1.4% (inactive); in [2], -190% (inactive); in experiment [4] it was 15% (inactive); in experiment [9], 10.7% (inactive). In experiment [2], this compound showed a nuclei count of 178%. For the same compound, the z-score in experiment [3] (setting [10]) was -1.46; in experiment [3] (setting [11]), 1.13; in [3] (setting [12]), 1.59. For the same compound, the fluorescence slope in experiment [5] is -0.302 (inactive). In addition, the NADPH fluorescence slope in [6] is -1.1e-05 (inactive). Also, the slope in [7] is -0.000734 (inactive). In experiment [8], the compound was classed as inactive.

On to `CCCCC1CC1C(=O)Nc1ccc(OC)c(OC)c1` (stereo unspecified), for which the cell count in experiment [1] worked out at 421. The inhibition in [1] is -0.9% (inactive); in experiment [2], -42.1% (inactive); in experiment [4], -8.95% (inactive); in experiment [9], 22% (inactive). For the same compound, the nuclei count in [2] came to 190%. In addition, the z-score in experiment [3] (setting [10]) is -1.27; in experiment [3] (setting [11]) it was -0.533; in experiment [3] (setting [12]) it was 0.586. In addition, in [5], the fluorescence slope is -0.39 (inactive). For the same compound, the NADPH fluorescence slope in [6] was -2.3e-05 (inactive). The slope in experiment [7] was 0.00756 (inactive). For the same compound, in experiment [8], the outcome was inactive.
